Test results from ChEMBL document CHEMBL1148429, “Penicillin-derived inhibitors that simultaneously target both metallo- and serine-beta-lactamases” (Bioorg Med Chem Lett, 2004).
≈ marks a conversion by molar mass, not a printed value.

What was measured:
Pseudomonas aeruginosa [1] = experiment: Synergistic activity against VIM-7 beta lactamase produced by Pseudomonas aeruginosa in presence of Piperacillin; R = Resistant
Pseudomonas aeruginosa [2] = experiment: Synergistic activity against VIM-1 beta lactamase produced by Pseudomonas aeruginosa in presence of Piperacillin; R = Resistant
[3] = Synergistic activity against VIM-1 beta lactamase produced by Pseudomonas aeruginosa in presence of Piperacillin
[4] = Synergistic activity against SPM-1 beta lactamase produced by Pseudomonas aeruginosa in presence of Piperacillin
[5] = molecular target: T1, Metallo-beta-lactamase type 2 (Bacillus cereus, UniProt P14488); experiment: Inhibition of class B (BCII) metallo-beta-lactamase representative enzyme
T1 sequence (P14488 whole entry): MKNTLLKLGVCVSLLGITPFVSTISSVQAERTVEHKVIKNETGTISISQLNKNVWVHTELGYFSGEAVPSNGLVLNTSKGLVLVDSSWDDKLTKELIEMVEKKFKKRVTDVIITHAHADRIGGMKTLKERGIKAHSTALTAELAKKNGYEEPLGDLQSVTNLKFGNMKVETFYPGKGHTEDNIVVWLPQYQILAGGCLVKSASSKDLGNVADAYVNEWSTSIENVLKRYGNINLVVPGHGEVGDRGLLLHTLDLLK
Summary of the method: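 BCII metallo-β-lactamase assay: inhibitor and enzyme incubated together for 4 min in 970 µL, then concentrated nitrocefin added to 1 mL final volume. IC50 determined from nitrocefin hydrolysis.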

[6] = Synergic activity against IMP-1 beta lactamase produced by Escherichia coli was determined in presence of Piperacillin; assay type: functional
Beta-lactamase L1 = Beta-lactamase L1 (Stenotrophomonas maltophilia, UniProt P52700); experiment: Beta-Lactamase Inhibition of metallo-beta-lactamase representative class B (L1) enzyme
Chain of Beta-lactamase L1 (P52700 whole entry): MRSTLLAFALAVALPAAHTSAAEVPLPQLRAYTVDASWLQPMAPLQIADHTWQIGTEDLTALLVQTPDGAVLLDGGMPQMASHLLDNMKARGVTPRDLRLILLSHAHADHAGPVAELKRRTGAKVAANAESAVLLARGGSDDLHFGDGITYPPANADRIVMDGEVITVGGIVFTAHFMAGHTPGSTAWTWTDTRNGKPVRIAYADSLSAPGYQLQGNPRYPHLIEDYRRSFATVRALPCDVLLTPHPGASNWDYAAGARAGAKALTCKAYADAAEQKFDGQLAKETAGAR
Summary of the method: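 For the metallo enzyme, inhibitor and enzyme were preincubated for 4 min. Concentrated nitrocefin was then added to give the final assay volume, and IC50 was determined.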

[7] = molecular target: Beta-lactamase TEM (Escherichia coli) (UniProt P62593); experiment: Beta-Lactamase inhibitory activity against representative class A (TEM-1) serine enzyme from Escherichia coli ATCC 35218 in presence of Piperacillin
Chain of Beta-lactamase TEM (Escherichia coli) (P62593 whole entry): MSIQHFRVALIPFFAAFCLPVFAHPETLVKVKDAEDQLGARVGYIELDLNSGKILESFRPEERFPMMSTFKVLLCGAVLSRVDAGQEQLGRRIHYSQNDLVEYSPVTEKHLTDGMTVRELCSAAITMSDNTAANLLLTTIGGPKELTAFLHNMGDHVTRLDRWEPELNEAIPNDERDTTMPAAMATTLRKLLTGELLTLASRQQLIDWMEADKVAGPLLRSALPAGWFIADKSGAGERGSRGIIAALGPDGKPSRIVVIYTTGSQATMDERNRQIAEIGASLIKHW
Summary of the method: (§1)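 MIC of piperacillin against β-lactamase-producing strains, with the piperacillin concentration varied and the inhibitor held constant at […].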

[8] = molecular target: Beta-lactamase (Escherichia coli K-12) (UniProt P00811)
Chain of Beta-lactamase (Escherichia coli K-12) (P00811 whole entry): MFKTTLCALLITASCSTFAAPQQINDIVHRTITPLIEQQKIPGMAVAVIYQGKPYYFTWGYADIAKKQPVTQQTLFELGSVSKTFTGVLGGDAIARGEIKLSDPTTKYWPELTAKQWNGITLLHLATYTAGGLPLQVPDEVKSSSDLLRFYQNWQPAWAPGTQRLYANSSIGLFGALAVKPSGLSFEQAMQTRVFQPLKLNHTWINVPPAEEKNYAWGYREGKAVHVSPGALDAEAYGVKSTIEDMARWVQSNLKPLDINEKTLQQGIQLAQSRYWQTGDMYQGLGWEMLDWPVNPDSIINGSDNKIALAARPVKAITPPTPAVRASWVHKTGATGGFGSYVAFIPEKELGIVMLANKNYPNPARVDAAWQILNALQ

Staphylococcus aureus [9] = experiment: Antibacterial activity was determined against the Staphylococcus aureus ATCC 29213 in presence of Piperacillin; assay type: functional
Summary of the method: as §1

[10] = Synergistic activity against VIM-7 beta lactamase produced by Escherichia coli in presence of Piperacillin; assay type: functional, plasmodium aeruginosa; conditions: Pseudomonas aeruginosa
Escherichia coli [11] = experiment: Synergic activity against IMP-1 beta lactamase produced by Escherichia coli in presence of Piperacillin and Tazobactam; S = susceptible; assay type: functional
Summary of the method: (§2)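 Synergy with piperacillin against metallo-β-lactamase-producing strains (IMP-1; SPM-1, VIM-1 or VIM-7 carriers). The initial screen used […] at a 1:1 antibiotic:inhibitor ratio. Inhibitor was tested with tazobactam or DVR-II-183 added as a serine β-lactamase inhibitor, or without one.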

Pseudomonas aeruginosa [12] = experiment: Synergistic activity against VIM-7 beta lactamase produced by Pseudomonas aeruginosa in presence of Piperacillin and Tazobactam; R = Resistant
Pseudomonas aeruginosa [13] = experiment: Synergistic activity against VIM-1 beta lactamase produced by Pseudomonas aeruginosa in presence of Piperacillin and Tazobactam; R = Resistant
Pseudomonas aeruginosa [14] = experiment: Synergistic activity against SPM-1 beta lactamase produced by Pseudomonas aeruginosa in presence of Piperacillin and Tazobactam; R = Resistant
Beta-lactamase TEM = Beta-lactamase TEM (Escherichia coli, UniProt P62593); experiment: Beta-Lactamase inhibitory activity against representative class A (TEM-1) serine enzyme
Chain of Beta-lactamase TEM (P62593 whole entry): as the sequence (P62593 whole entry) above
Summary of the method: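 Serine β-lactamase assay: inhibitor preincubated with enzyme for 4 min in 100 µL, then an aliquot transferred into dilute nitrocefin substrate (1 mL final). IC50 is expressed as the inhibitor concentration in the 100 µL incubation, from multiple experiments.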

[15] = Synergistic activity against VIM-1 beta lactamase produced by Escherichia coli in presence of Piperacillin and Tazobactam; assay type: functional, plasmodium aeruginosa; conditions: Pseudomonas aeruginosa
Summary of the method: as §2

[16] = Synergistic activity against SPM-1 beta lactamase produced by Pseudomonas aeruginosa in presence of Piperacillin and Tazobactam
Pseudomonas aeruginosa [17] = experiment: Synergistic activity against SPM-1 beta lactamase produced by Pseudomonas aeruginosa in presence of Piperacillin and compound 48; S = susceptible
Pseudomonas aeruginosa [18] = experiment: Synergistic activity against VIM-1 beta lactamase produced by Pseudomonas aeruginosa in presence of Piperacillin and compound 48; S = susceptible
Pseudomonas aeruginosa [19] = experiment: Synergistic activity against VIM-7 beta lactamase produced by Pseudomonas aeruginosa in presence of Piperacillin and compound 48; R = Resistant
[20] = Synergic activity against IMP-1 beta lactamase produced by Escherichia coli in presence of Piperacillin and Tazobactam; assay type: functional
Summary of the method: as §2

Pseudomonas aeruginosa [21] = experiment: Synergistic activity against SPM-1 beta lactamase produced by Pseudomonas aeruginosa in presence of Piperacillin; S = susceptible
[22] = Synergistic activity against VIM-1 beta lactamase produced by Pseudomonas aeruginosa in presence of Piperacillin and DVRII183
Escherichia coli [23] = experiment: Synergic activity against IMP-1 beta lactamase producing Escherichia coli in presence of Piperacillin and compound 48; S = susceptible; assay type: functional
Summary of the method: as §2

[24] = Synergic activity against IMP-1 beta lactamase produced by Escherichia coli in presence of Piperacillin; assay type: functional
Summary of the method: as §2

Pseudomonas aeruginosa [25] = experiment: Synergistic activity against SPM-1 beta lactamase produced by Pseudomonas aeruginosa in presence of Piperacillin and Tazobactam; S = susceptible
[26] = Synergistic activity against VIM-7 beta lactamase produced by Escherichia coli in presence of Piperacillin and Tazobactam; assay type: functional, plasmodium aeruginosa; conditions: Pseudomonas aeruginosa
Summary of the method: as §2

[27] = Synergic activity against IMP-1 beta lactamase produced by Escherichia coli in presence of Piperacillin and DVRII183; assay type: functional
Summary of the method: as §2

Escherichia coli [28] = experiment: Synergic activity against IMP-1 beta lactamase produced by Escherichia coli in presence of Piperacillin; S = susceptible; assay type: functional
Summary of the method: as §2

[29] = Synergistic activity against SPM-1 beta lactamase produced by Pseudomonas aeruginosa in presence of Piperacillin and DVRII183
[30] = Synergistic activity against VIM-7 beta lactamase produced by Escherichia coli in presence of Piperacillin and DVRII183; assay type: functional, plasmodium aeruginosa; conditions: Pseudomonas aeruginosa
Summary of the method: as §2

Staphylococcus aureus [31] = experiment: Antibacterial activity was determined against the Staphylococcus aureus ATCC 29213; assay type: functional
[32] = Synergistic activity of compound was determined against […]; assay type: functional, plasmodium aeruginosa; conditions: Pseudomonas aeruginosa
Summary of the method: as §2

[33] = Synergistic activity of compound was determined against SPM-1 beta lactamase produced by Pseudomonas aeruginosa
[34] = Synergistic activity of compound was determined against VIM-7 beta lactamase produced by Pseudomonas aeruginosa
[35] = molecular target: Beta-lactamase TEM (Escherichia coli) (UniProt P62593); experiment: Beta-Lactamase inhibitory activity against represent active class A (TEM-1) serine enzyme from Escherichia coli ATCC 35218
[36] = Synergic activity of compound was determined against IMP-1 beta lactamase produced by Escherichia coli; assay type: functional
Summary of the method: as §2

Structure (SMILES): C[C@]1(Cn2ccnn2)[C@H](C(=O)[O-])N2C(=O)C[C@H]2S1(=O)=O.[Na+] [TAZOBACTAM SODIUM]
- Activity (Pseudomonas aeruginosa [1]): Resistant
- Activity (Pseudomonas aeruginosa [2]): Resistant
- MIC [3]: > 128 µg/mL
- MIC [4]: > 128 µg/mL
- IC50 [5]: > 200 µM
- MIC [6]: > 128 µg/mL
- IC50 (Beta-lactamase L1): > 200 µM
- MIC [7]: 1 µg/mL
- MIC [8]: 0.5 µg/mL
- MIC (Staphylococcus aureus [9]): 1 µg/mL
- MIC [10]: > 128 µg/mL

Structure (SMILES): CC1(C)S[C@@H]2[C@@H](CS)C(=O)N2[C@H]1C(=O)O
- Activity (Escherichia coli [11]): Susceptible
- IC50 [5]: 1.7 µM
- Activity (Pseudomonas aeruginosa [12]): Resistant
- IC50 (Beta-lactamase L1): 10.9 µM
- MIC [7]: > 128 µg/mL
- Activity (Pseudomonas aeruginosa [13]): Resistant
- MIC [8]: 2 µg/mL (≈ 8.09 µM)
- MIC (Staphylococcus aureus [9]): 4 µg/mL
- Activity (Pseudomonas aeruginosa [14]): Resistant

Structure (SMILES): CC1(C)S[C@@H]2[C@H](CO)C(=O)N2[C@H]1C(=O)O
- IC50 (Beta-lactamase TEM): 752 µM
- IC50 [5]: > 200 µM
- IC50 (Beta-lactamase L1): > 200 µM
- MIC [7]: > 128 µg/mL
- MIC [8]: 4 µg/mL (≈ 17.3 µM)
- MIC (Staphylococcus aureus [9]): 4 µg/mL

Structure (SMILES): CC1(C)[C@H](C(=O)O)N2C(=O)[C@H](CS)[C@H]2S1(=O)=O
- Activity (Escherichia coli [11]): Susceptible
- IC50 [5]: 12 µM
- Activity (Pseudomonas aeruginosa [12]): Resistant
- IC50 (Beta-lactamase L1): 0.3 µM
- MIC [7]: 32 µg/mL
- Activity (Pseudomonas aeruginosa [13]): Resistant
- MIC [8]: 0.5 µg/mL (≈ 1.79 µM)
- MIC (Staphylococcus aureus [9]): 4 µg/mL
- Activity (Pseudomonas aeruginosa [14]): Resistant

Structure (SMILES): CC1(C)[C@H](C(=O)O)N2C(=O)[C@@H](CO)[C@H]2S1(=O)=O
- IC50 [5]: > 200 µM
- IC50 (Beta-lactamase L1): 72.3 µM
- MIC [7]: 1 µg/mL
- MIC [8]: 0.125 µg/mL (≈ 0.475 µM)
- MIC (Staphylococcus aureus [9]): 1 µg/mL

Structure (SMILES): CC1(C)[C@H](C(=O)O)N2C(=O)[C@@H](CS)[C@H]2S1(=O)=O
- Activity (Pseudomonas aeruginosa [1]): Resistant
- MIC [15]: > 128 µg/mL
- Activity (Pseudomonas aeruginosa [2]): Resistant
- MIC [16]: 64 µg/mL
- MIC [3]: > 128 µg/mL
- Activity (Pseudomonas aeruginosa [17]): Susceptible
- Activity (Pseudomonas aeruginosa [18]): Susceptible
- Activity (Pseudomonas aeruginosa [19]): Resistant
- MIC [20]: 8 µg/mL
- MIC [4]: 64 µg/mL
- Activity (Pseudomonas aeruginosa [21]): Susceptible
- Activity (Escherichia coli [11]): Susceptible
- MIC [22]: 128 µg/mL
- Activity (Escherichia coli [23]): Susceptible
- IC50 [5]: 1.4 µM
- Activity (Pseudomonas aeruginosa [12]): Resistant
- MIC [24]: 8 µg/mL
- Activity (Pseudomonas aeruginosa [25]): Susceptible
- IC50 (Beta-lactamase L1): 0.1 µM
- MIC [26]: > 128 µg/mL
- MIC [7]: 8 µg/mL
- Activity (Pseudomonas aeruginosa [13]): Resistant
- MIC [27]: 8 µg/mL
- Activity (Escherichia coli [28]): Susceptible
- MIC [8]: 0.25 µg/mL (≈ 0.895 µM)
- MIC (Staphylococcus aureus [9]): 2 µg/mL
- MIC [10]: > 128 µg/mL
- MIC [29]: 64 µg/mL
- MIC [30]: > 128 µg/mL

Structure (SMILES): CCN1CCN(C(=O)N[C@@H](C(=O)N[C@@H]2C(=O)N3[C@@H]2SC(C)(C)[C@@H]3C(=O)O)c2ccccc2)C(=O)C1=O [PIPERACILLIN]
- MIC (Staphylococcus aureus [31]): 8 µg/mL (≈ 15.5 µM)
- MIC [32]: > 128 µg/mL
- MIC [33]: > 128 µg/mL
- MIC [34]: > 128 µg/mL
- MIC [35]: > 128 µg/mL
- MIC [36]: > 128 µg/mL

Structure (SMILES): CC1(C)[C@H](C(=O)O)N2C(=O)[C@H](CO)[C@H]2S1(=O)=O
- IC50 [5]: > 200 µM
- IC50 (Beta-lactamase L1): > 200 µM
- MIC [7]: 8 µg/mL
- MIC [8]: 0.25 µg/mL (≈ 0.95 µM)
- MIC (Staphylococcus aureus [9]): 2 µg/mL
